# Results gathered from unrelated publications.
# Target: Casein kinase I isoform gamma-1 (CSNK1G1, Homo sapiens, UniProt Q9HCP0)
Structure (SMILES),test,conditions,remaining binding [%]
C[C@@H]1CN(c2cc(-c3nn(C)c4ccc(OC5(C)CC5)cc34)ncn2)C[C@H](C)O1,"cell-free assay, competition with immobilised ligand",1 µM,89
CN(c1nccc(-c2cnn3ncccc23)n1)C1CC1,binding,1 µM,100
CN(C)c1ncnc(-c2ccc3nc(Nc4cc(CN5CCN(C(=O)CC(F)(F)F)CC5)ccn4)[nH]c3c2)c1Cl,"cell-free assay, competition with immobilised ligand",1 µM,76
N[C@@H]1CCN(c2nccc(-c3cnn4ncccc34)n2)C1,binding,1 µM,100
COc1cnc(Nc2cccc(S(N)(=O)=O)c2)nc1N1CCN(c2ccccc2)C(=O)C1,"binding, competition with immobilised ligand",1 µM,100
O=C(NCCCN1CCOCC1)c1ccc(Nc2nccc(-c3cc4ccccc4s3)n2)cc1,"binding, competition with immobilised ligand",1 µM,81
c1cncc(-c2cccc(Nc3nccc(NC4CCCCC4)n3)c2)c1,"binding, competition with immobilised ligand",10 µM,89
CCC(=O)N[C@H]1CC[C@@H](C(=O)N(C)c2ccc(-c3nc4ccccc4o3)cc2)C1,"cell-free assay, competition with immobilised ligand",1 µM,90
O=C(Nc1c[nH]nc1C(=O)NC1CCNCC1)c1cc(F)cc(F)c1,"binding, competition with immobilised ligand",1 µM,89
O=C(NCCCN1CCOCC1)c1ccc(Nc2ncc(Cl)c(-c3ccc(Cl)s3)n2)cc1,"binding, competition with immobilised ligand",1 µM,88
CCN1CCN(Cc2ccc(C(=O)Nc3ccc(C)c(Oc4ccc5c(c4)CC(=O)N5)c3)cc2C(F)(F)F)CC1,"binding, competition with immobilised ligand",1 µM,100
Cn1nc(C(=O)NCc2ccc(C(=O)O)cc2)cc1-c1ccc2[nH]ccc2c1,"cell-free assay, competition with immobilised ligand",0.1 µM,91
COc1ncc2cc3ccccc3nc2c1C#N,"cell-free assay, competition with immobilised ligand",5 µM,100
Cc1cnn2ncc(-c3ccnc(N(C)C)n3)c2c1,binding,1 µM,73
O=C(c1ccc(Nc2nccc(-c3cc4ccccc4s3)n2)cc1)N1CCC(N2CCCC2)CC1,"binding, competition with immobilised ligand",1 µM,88
C[C@H]1CCN(c2nccc(-c3cnn4ncccc34)n2)C1,binding,1 µM,85
CNC(=O)[C@@H]1CC[C@@H](n2c(-c3ccc4cnccc4c3)nc3ccc(C(=O)NCc4cccc(C(N)=O)c4)cc32)C1,"binding, competition with immobilised ligand",1 µM,100
CN(C)c1nccc(-c2cnn3ncccc23)n1,binding,1 µM,100
C[C@@H]1CN(c2cc(-c3n[nH]c4ccc(OC5(C)CC5)cc34)ncn2)C[C@H](C)O1,"cell-free assay, competition with immobilised ligand",0.1 µM,100
